Screening results deposited in PubChem by The Scripps Research Institute Molecular Screening Center.
Compounds with a hit are over-represented: about 4.7% of the library has one in this group of screens.
MC4R ag barr: activates human MC4R beta-arrestin recruitment; U2OS MC4R beta-arrestin complementation, luminescence; percent of melanotan II response, DMSO zero; P32245; activation, % at 8.9 µM; hit rate 0.98% among 360,000; AID 540308;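 active = activation above a per-plate cutoff, the mean activation of sample wells on that plate plus 3 SD, cut at about 8% in these data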
FXN GAA850 act: increases GAA850 frataxin promoter reporter activity | hit rate 0.56% among 360,000 | AID 540364 | activation, % at 6 µM | HEK293 lucGAA850 FXN promoter luciferase reporter, 24 h; percent of 10 µM SAHA response;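 active = activation above the average of all compounds screened plus 3 SD, cutoff fixed separately per campaign, cut at about 7.5% in these data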;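 note: 0% = DMSO wells and 100% = 10 µM SAHA wells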
AHR act: human AHR activation. activation, % at 5 µM. hit rate 2.5% among 320,000. AHR-responsive luciferase reporter cells, luminescence. P35869. AID 2796; in the data active = activation above about 47%;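 note: 0% = vehicle wells and 100% = reference agonist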
Target sequence (P35869 whole entry, looked up): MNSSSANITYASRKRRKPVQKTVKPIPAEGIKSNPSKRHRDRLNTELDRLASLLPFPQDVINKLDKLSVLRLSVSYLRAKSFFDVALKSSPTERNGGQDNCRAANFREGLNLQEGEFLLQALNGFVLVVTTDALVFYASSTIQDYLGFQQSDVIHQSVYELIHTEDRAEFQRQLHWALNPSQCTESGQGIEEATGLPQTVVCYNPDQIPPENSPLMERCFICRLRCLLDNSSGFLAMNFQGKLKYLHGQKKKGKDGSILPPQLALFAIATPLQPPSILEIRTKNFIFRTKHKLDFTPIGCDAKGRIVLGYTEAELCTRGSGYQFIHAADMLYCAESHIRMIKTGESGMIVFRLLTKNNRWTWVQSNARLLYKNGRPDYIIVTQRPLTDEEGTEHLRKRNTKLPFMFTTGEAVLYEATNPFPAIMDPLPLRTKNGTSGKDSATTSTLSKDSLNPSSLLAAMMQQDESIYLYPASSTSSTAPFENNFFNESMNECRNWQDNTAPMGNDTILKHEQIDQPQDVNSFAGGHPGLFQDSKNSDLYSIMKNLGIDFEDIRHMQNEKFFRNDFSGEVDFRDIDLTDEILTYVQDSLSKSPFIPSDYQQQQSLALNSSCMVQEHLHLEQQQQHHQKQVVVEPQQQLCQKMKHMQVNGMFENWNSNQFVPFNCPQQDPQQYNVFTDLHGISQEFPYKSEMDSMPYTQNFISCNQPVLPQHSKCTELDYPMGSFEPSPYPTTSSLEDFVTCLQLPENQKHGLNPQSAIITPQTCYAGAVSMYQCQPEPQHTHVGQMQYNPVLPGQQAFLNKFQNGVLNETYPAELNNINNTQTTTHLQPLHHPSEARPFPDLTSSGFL
HTR2A ag: agonists of mouse serotonin 5-HT2A receptor (HTR2A); P35363; CHO-K1 mHTR2A beta-arrestin complementation, luminescence; percent of 30 µM serotonin response; activation, % at 7.6 µM; hit rate 0.66% among 360,000; AID 624169;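 active = activation above a run cutoff, the mean activation of all tested compounds plus 3 SD, cut at about 14% in these data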;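 note: 0% = plate median of compound wells and 100% = 30 µM serotonin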
MC4R antagonist: antagonists of human melanocortin 4 receptor (MC4R); MC4R-expressing cells, MTII-stimulated cAMP, LANCE TR-FRET; inhibition, % at 6.5 µM; hit rate 0.48% among 360,000; AID 540295;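 active = inhibition above its plate's cutoff, the mean of tested wells on that plate plus 3 SD, cut at about 29% in these data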;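 note: 0% = Melanotan II alone and 100% = Melanotan II plus saturating MCL0020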
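System: U2OS-MC4R stable cell line; Technique: Eu-cAMP/anti-cAMP TR-FRET, emission 671 nm; Repeats: single well per compound; Also added: Melanotan II; Dosing: one concentration, 6.5 µM nominal; Schedule: 30-min compound, 1-h challenge, 1-h detection, room temperature.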
* = called active by the depositor; / = no result shown.

SMILES | MC4R ag barr | FXN GAA850 act | AHR act | HTR2A ag | MC4R antagonist
CCc1nc2ccc(C(=O)NCCOc3ccc(OC)cc3)cn2c1N(CCC(C)C)CCN(C)C | -2 | -8 | / | -5 | 1
CCCc1nc(SCC(=O)NC2CCCC2)c2ccccc2n1 | -2 | 0 | 7 | 1 | 8
COc1cccc2cc(-c3ccccc3)c(=O)oc12 | -3 | 6 | 20 | -4 | 0
CCOC(=O)Cc1ccc(Nc2nc(NCCOC)nc3ccsc23)cc1 | 2 | -1 | / | -7 | 10
Cc1ccc(-n2ccc(=O)c(-c3ccnc(SCc4cccc(Cl)c4)n3)n2)cc1 | 8.6* | 4 | 9 | -11 | -8
CC[C@]12c3[nH]c4ccccc4c3CCN1C(=O)C(CC(=O)NCCCN(C)C)C[C@@H]2C(=O)N1CCN(C(=O)C2CC2)CC1 (some centres undefined) | 0 | 2 | 1 | 7 | 0
CC(=O)c1ccc(Sc2ccccn2)c([N+](=O)[O-])c1 | 0 | 0 | 2 | 3 | -2
COc1ccc(NC(=O)Nc2ccc3c(c2)OCO3)c(C)c1 | 1 | 2 | 67* | 8 | -1
CCCCN1C(=O)C(CC(=O)NC2CCCCC2)CC(C(=O)N(C)C)=C1C (centres undefined) | 0 | 0 | / | 0 | -2
CCn1cc(Br)c(C(=O)Nc2ccc(F)c(Cl)c2)n1 | -1 | 2 | 51* | 1 | -4
CC(=O)Nc1ccc(S(=O)(=O)NCCC(=O)N2CCC(Cc3ccccc3)CC2)cc1 | 0 | 0 | 0 | -4 | 0
O=C(CNc1ccccc1OC(F)F)N1CCc2ccccc21 | 8.3* | 6 | 24 | -7 | -1
Cn1nc(C(F)(F)F)c2cc(C(=O)Nc3ccc(Cl)cc3)sc21 | 2 | -2 | 64* | -2 | 18
CCOc1ccc(OCC(=O)Nc2ccccc2C(F)(F)F)cc1 | 3 | 4 | 2 | 1 | 2
O=C(Nc1cccc([N+](=O)[O-])c1)C1C2CC/C=C\CCC21 (centres undefined) | 8.9* | 3 | -1 | 2 | 7
Cc1cc(N2CCCC2)ccc1/C=C1\NC(=S)N(C)C1=O | 2 | 0 | 51* | -3 | 7
COc1ccc(-c2cc3cc(F)ccc3cn2)cc1 | 0 | 3 | 51* | -2 | 5
Cc1ccc(NC(CC(=O)c2ccccc2)c2ccc(F)cc2)cc1 (centres undefined) | 1 | 1 | 1 | -8 | 5
Cc1c(C(=O)OC2CCCC2)[nH]c2c1C(=O)CC(c1ccco1)C2 (centres undefined) | -1 | -3 | 57* | -3 | -30
O=C(Nc1c(-c2ccc3c(c2)OCO3)[nH][nH]c1=O)c1ccccc1 | / | / | / | 0 | /
CCOC(=O)C(C(=O)OCC)C1OC(=O)c2cc3c(cc21)C(=O)OC3C(C(=O)OCC)C(=O)OCC (centres undefined) | -1 | 4 | -3 | 4 | 5
O=C(CSc1nc(Cc2ccccc2)nc2ccccc12)c1ccc2c(c1)OCCO2 | 0 | 1 | 3 | 19* | -4
CCC1CCCCN1C(=O)COc1ccc2c(c1)OCO2 (centres undefined) | 0 | 2 | 48* | -3 | 17
c1ccc(Nc2nc(-c3ccccc3)nc3ccccc23)cc1 | 1 | 1 | 13 | 0 | 1
NC(=O)c1nsc(C(=O)N(c2cccc(F)c2)C(C(=O)NC2CCCC2)c2ccco2)c1N (centres undefined) | 8.9* | 1 | 0 | 1 | -2
SMILES | MC4R ag barr | FXN GAA850 act | AHR act | HTR2A ag | MC4R antagonist
COc1ccc(CN2CCN(S(=O)(=O)c3ccccc3)CC2)c(OC)c1OC | 3 | 1 | 5 | 1 | 1
Cn1c(N)c(C(=O)CSc2nnc(-c3cccs3)n2C2CC2)c(=O)[nH]c1=O | -3 | 0 | / | -11 | -4
CC(C)Oc1ncnc2c1[nH]c1ccccc12 | -2 | -1 | 22 | 4 | 2
COc1ccccc1N(CN1C(=O)c2ccccc2C1=O)C(=O)c1cccnc1 | -1 | 1 | 4 | -2 | 5
OCc1cc(Br)ccc1OCc1nc2ccccc2s1 | 3 | 3 | 48* | 2 | 18
COc1ccc(-c2cn3c4c(sc3n2)CCCC4)cc1 | -2 | 2 | 68* | -4 | 2
CN(C)c1ccc(C(C[N+](=O)[O-])c2c(N)n(C)c(=O)n(C)c2=O)c(F)c1C#N (centres undefined) | -2 | -1 | 63* | -1 | 9
O=C(c1ccccc1)n1ccc2ccccc21 | 1 | 2 | 62* | -3 | 4
N=C(N1CCCc2ccccc21)N1CCCc2ccccc21 | 1 | -4 | / | -1 | 8
